Compound activity (PubChem BioAssay)
The list is not random: actives were taken first. Their share in the collection is about 6.7%.
CHOP inhibitor: inhibitors of CHOP induction in ER stress response | CHO-K1 CHOP-promoter luciferase, tunicamycin-induced, 15-18 h | inhibition, % at 10 µM | actives 3.8% (n = 220,000) | AID 2732;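 active = compounds that reduced the stress-induced luciferase reporter signal by more than about 70% of percent inhibition, limit read from the data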;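 also: 0% = tunicamycin plus vehicle and 100% = wells without tunicamycin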
NR3A LBD binder: modulates the human NR3A ligand-binding domain. NR3A LBD differential scanning fluorimetry, Tm shift; 0% = protein alone, 100% = glycine-bound protein. Tm shift relative to glycine control, % at 25 µM. actives 2.5% (n = 340,000);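 active = melting temperature shift of at least 10% of the positive control shift, at one fixed dose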
Beta cell apopt: blocks beta cell apoptosis. INS-1E cytokine-induced death, ATP luminescence, 48 h; percent of positive-control rescue, neutral wells zero. AID 435005. actives 0.8% (n = 300,000). protection from apoptosis, % (test concentration not listed);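 active = Every replicate reaches about 75%, or at least half do and their mean reaches it too, limit read from the data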;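 also: 0% = cytokine-treated negative control wells and 100% = positive control rescue; higher means more ATP so stronger rescue from cytokine killing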
CSC inhib: cancer stem cell inhibition | actives 1.1% (n = 300,000) | AID 2717 | cancer stem cell-like cells viability, luminescence | inhibition, % at 7.5 µM; in the data active = inhibition above about 75%; tested in HMLE shEcad cells
T cruzi inh: T. cruzi replication inhibition; T. cruzi beta-gal in NIH3T3, luminescence, 90 h; inhibition, % (test concentration not listed); actives 1.4% (n = 300,000); AID 1885;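 active = mean inhibition across valid replicates above about 55%, limit read from the data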;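 also: signal also drops with host cell toxicity which is not excluded here; 0% = plate median of DMSO wells and 100% = zero luminescence signal; higher percent means less beta-gal luminescence so fewer parasites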
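System: Mouse NIH/3T3 fibroblasts infected with β-gal-expressing T. cruzi Tulahuen C4 | Quantity: NIH/3T3 cells, 5,000 per well | Reagent: 5000 reporter trypomastigotes per well | Dosing: Compound pinned at 50 nL/well, DMSO | Schedule: 3 h host attachment, then at least 90 h co-culture | Detection: GalScreen luminescence, 60 min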
PREPL inhibitor: inhibitors of human prolyl oligopeptidase-like enzyme PREPL; Q4J6C6; recombinant PREPL, fluorescence polarization activity-based probe; inhibition, % at 5.96 µM; actives 0.68% (n = 320,000); in the data active = inhibition above about 43%;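 also: 0% = enzyme with DMSO and 100% = wells lacking enzyme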
Target sequence (Q4J6C6 whole entry, looked up): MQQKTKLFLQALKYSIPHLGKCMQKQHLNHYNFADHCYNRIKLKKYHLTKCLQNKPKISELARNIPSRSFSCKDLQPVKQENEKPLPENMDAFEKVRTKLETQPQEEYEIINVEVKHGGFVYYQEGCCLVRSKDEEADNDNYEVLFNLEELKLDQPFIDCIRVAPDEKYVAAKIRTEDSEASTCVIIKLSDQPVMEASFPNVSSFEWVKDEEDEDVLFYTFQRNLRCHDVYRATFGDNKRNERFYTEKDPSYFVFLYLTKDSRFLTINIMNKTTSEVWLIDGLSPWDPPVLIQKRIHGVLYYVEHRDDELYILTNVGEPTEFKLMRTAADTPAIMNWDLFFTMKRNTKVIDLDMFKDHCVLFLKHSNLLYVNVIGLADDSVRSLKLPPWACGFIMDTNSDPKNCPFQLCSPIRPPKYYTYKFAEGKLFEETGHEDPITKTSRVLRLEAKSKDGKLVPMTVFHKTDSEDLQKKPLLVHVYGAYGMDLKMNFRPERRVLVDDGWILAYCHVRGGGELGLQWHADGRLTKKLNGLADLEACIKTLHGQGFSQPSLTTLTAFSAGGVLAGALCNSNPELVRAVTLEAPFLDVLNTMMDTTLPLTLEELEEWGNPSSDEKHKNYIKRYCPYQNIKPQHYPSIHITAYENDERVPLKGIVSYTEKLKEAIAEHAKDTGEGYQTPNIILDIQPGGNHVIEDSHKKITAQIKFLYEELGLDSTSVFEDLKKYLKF
Numbers without * were called inactive; u = inconclusive; x = no result given.

SMILES	CHOP inhibitor	NR3A LBD binder	Beta cell apopt	CSC inhib	T cruzi inh	PREPL inhibitor
O=C(Nc1ccc(F)cc1)Nc1cccnc1	x	-3	7	3	-5	x
COc1cccc(-c2csc(N3CCN(C(=O)Nc4ccc(Cl)cc4)CC3)n2)c1	7	15*	11	11	4	13
CCCCCCN1CC(O)=C(c2nc3ccccc3[nH]2)C1=N	84*	-1	-2	-10	2	-1
CC(C)=CCc1cc(-c2oc3cc(O)cc(O)c3c(=O)c2O)ccc1O	x	21*	-8	1	5	20
Cc1cccc(NC(=O)CSc2nc(COc3ccccc3)nc3ccccc23)c1C	28	1	-3	-7	-10	10
Cc1ccc(S(=O)(=O)NCC(=O)N2CCN(S(=O)(=O)c3ccc(Cl)cc3)CC2)cc1C	x	-3	-5	-3	-3	0
C=CCn1c(Cc2ccccc2)n[nH]c1=S	-4	-2	-8	-11	-8	1
O=[N+]([O-])c1ccc(O)c(N=Cc2sc3ccccc3c2O)c1	41	16*	29	20	-10	2
O=C(Nc1ccccc1)N1CCCC(c2nc(-c3ccc(F)cc3)no2)C1 (centres undefined)	19	2	-6	7	-5	7
Cn1c(=NC(=O)c2cccc([N+](=O)[O-])c2)sc2ccccc21	73*	-1	7	-3	-10	3
O=[N+]([O-])c1ccc(OCCN2CCNCC2)cc1	-1	0	0	7	58*	3
COc1ccc([N+](=O)[O-])cc1NC(=O)C1CCCCC1C(=O)O (centres undefined)	21	18*	-8	-6	0	-2
O=C(/C=C/c1cccc(Cl)c1)NCCCN1CCOCC1	x	-1	-5	-5	-6	12
Fc1ccc2nc(Nc3ccccc3)sc2c1	45	19*	5	15	-27	7
Cc1ccc(/C=C/C(=O)N2CCc3ccccc3C2)cc1	72*	0	-8	-5	-2	-28
COc1ccc(Br)cc1CSC(=N)N	6	0	x	-11	0	7
Cc1ccc(NC(=O)CCN2CCN(C/C=C/c3ccccc3)CC2)cc1C	39	1	x	x	43	-1
Cc1cc2nc(CCN(Cc3cccnc3)C(=S)Nc3ccccc3)[nH]c2cc1C	8	-1	-2	-7	46	9
CCOc1ccc2nc(SCC(=O)NCc3ccc(S(N)(=O)=O)cc3)[nH]c2c1	x	1	-2	-13	-11	-1
Clc1cccc(/C=N/Nc2nc(Cl)nc3ccccc23)c1	10	0	x	9	25	46*
O=C(N/N=C/c1ccccc1)c1n[nH]c2c1CCCC2	28	-39	3	21	-6	2
O=C(c1ccc(Cl)c(S(=O)(=O)N2CCCCCC2)c1)N1CCCC1	1	-4	-5	-5	-9	0
COc1nccnc1NS(=O)(=O)c1ccc(N=Cc2c(C)[nH]n(-c3ccc(Cl)cc3)c2=O)cc1	19	x	4	-3	7	3
O=C(Nc1ccc(OCC(=O)N2CCC(Cc3ccccc3)CC2)cc1)c1ccco1	33	0	98*	44	-29	14
Cc1c(-c2nc(N)nc(Nc3ccccc3F)n2)oc2ccccc12	71*	2	-5	-1	19	-3
SMILES	CHOP inhibitor	NR3A LBD binder	Beta cell apopt	CSC inhib	T cruzi inh	PREPL inhibitor
O=C(Nc1ccc2c(c1)CCC2)Nc1ccccc1Cl	x	10*	8	10	2	3
Cc1cc(C)n(CCOC(=O)c2sc3ccccc3c2Cl)n1	74*	7	-3	-10	-5	-26
O=C(CCc1ccccc1)N/N=C\c1cc2c(cc1Br)OCO2	x	-1	5	14	-2	7
C/C(CC(=O)Nc1ccc(Cl)c(C(F)(F)F)c1)=N\NC(=O)c1cc2ccccc2cc1O	2	30*	4	76*	-22	15
CCc1ccc2nc(N(CCN(C)C)C(=O)c3ccc4ncsc4c3)sc2c1	x	5	-7	13	64*	-11
Cc1ccc(CN2CCN(CC(=O)NCCCN3CCN(c4ccc(F)cc4)CC3)C2=O)cc1	73*	2	5	x	16	26
COc1cc2cc(C(=O)Nc3ccc4c(c3)OCCO4)[nH]c2cc1OC	x	11*	1	20	-8	19
Cc1ccc(NC(=O)C2CCN(S(=O)(=O)c3ccc4c(c3)CCCC(=O)N4)CC2)c(Br)c1	x	-3	6	-6	-4	21
CCc1ccc(-c2cc(C(=O)N/N=C/c3c[nH]c4ccccc34)[nH]n2)cc1	89*	24*	15	u	-7	38
Cc1ccc(C(=O)C(C(=O)/C=C/c2ccccc2)=C2SCCCS2)cc1	-79	2	x	u	59*	3
Clc1ccc(N=c2ssnc2Cl)cc1	20	14*	12	11	-10	5
CC1=Nc2ccccc2/C1=C/c1nc(-c2ccc(C)s2)oc1O	4	20*	-4	1	-5	23
C=C(C)COc1ccc(-c2n[nH]c(C)c2-c2ccc(OC)c(OC)c2)c(O)c1	-3	-3	21	81*	20	4
C/C(=N\NC(=O)c1ccccc1O)c1ccc(NC(=O)c2ccccc2)cc1	x	11*	2	-13	x	x
C/C(=N\NC(=O)Cc1ccc(Cl)cc1)c1ccccc1O	x	-7	68	9	63*	5
Cc1cc(C)n2nc(SCc3cccc(S(=O)(=O)N(C)C)c3)nc2n1	x	0	x	17	19	17
NC1=C(Br)C(=O)c2ccccc2C1=O	4	0	102*	59	-5	16
CCc1ccc(NC(=O)Nc2ccc3c(c2)N(C)C(=O)CS3)cc1	75*	4	x	14	11	21
O=C(N/N=C/c1cc(Br)ccc1O)C(=O)Nc1ccccc1OC(F)(F)C(F)F	77*	6	83*	96*	57*	-3
CC(=O)Nc1ccc(SCC(=O)O)cc1	15	0	3	17	-21	7
CC(C)C[C@@H](C(=O)N[C@@H](C(=O)O)c1ccccc1)N1C(=O)N2CCc3c([nH]c4ccccc34)[C@@]2(C)C1=O	x	0	-1	-7	-5	9
Cc1ccc2[nH]c(=O)c(CN(CCCN(C)C)C(=S)NCCc3ccccc3)cc2c1	16	1	0	7	84*	-47
CCOC(=O)N1CCC(NS(=O)(=O)c2ccc(NC(C)=O)c(Cl)c2)CC1	8	-1	x	-11	-6	7
CSc1nc2ccccc2n1CC(=O)Nc1ccccc1	21	1	1	-1	-4	-2
